Assay results published in PubChem BioAssay.
Activity calls are given as the source filed them. Unless noted, no stated cut-off is given here; in the data, active means inhibition above about 30%; inactive means the rest.

What was measured:
[1] = reducers of endogenous Her2 protein level, primary screen, SKBR3 breast tumor cells, AlphaScreen, ATP viability (AID 461;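 active means Her2 level under about 52% in both replicate screens, with viability over 70% of control, limit read from the data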;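 on Her2 level: lower value means less Her2 protein in the cells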;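 on viability: percent of carrier control wells set as 100% viability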); conditions: 18-24 h, measured here: SKBR3 viability, ATP luminescence, at 10 µM
[2] = biological target: Receptor tyrosine-protein kinase erbB-2 (Homo sapiens) (UniProt P04626); test: as above; conditions: 18-24 h, at 10 µM, stronger effect = lower value
[3] = SK-BR-3 cell growth inhibitors, pilot screen, 24 h, human (AID 572;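 active means viability at or below 10% of carrier control in both of two separate runs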;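 further: compound exposure lasted between 18 and 24 h rather than exactly 24 h; 100% = carrier-treated control wells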); conditions: SK-BR-3 viability, CellTiter-Glo luminescence, at 10 µM, stronger effect = lower value
[4] = HUVEC growth inhibition – cell-based, human, primary screen (AID 575;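 active means viability at or below 30% in both replicate assays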;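 further: 100% = median of untreated cell wells with 0.1% DMSO on each plate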); conditions: HUVEC proliferation, CellTiter-Glo luminescence, 72 h; at 10 µM; stronger effect = lower value
Method in brief: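 Test system: primary human umbilical vein endothelial cells. Quantity: 1250 cells/well. Compound: single 10 µM dose, 0.1% DMSO, from 5x medium stock. Timing: 72 h treatment at 37 °C. Detection: ATP-based CellTiter-Glo luminescent read. Benchmarks: vehicle and MePR control wells. Format: 384-well plates coated with collagen.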

[5] = growth inhibitors of H69AR lung tumor, primary screen, human, duplicate replicates (AID 580;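 active means viability at or under a set limit in both replicates, limit being median viability minus 3 SD, cut at about 48% in these data, passing the limit was not always enough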;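 further: 100% = mean luminescence of untreated wells and 0% = no signal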); conditions: H69AR lung tumor cells viability, ATP luminescence, 72 h; at 10 µM; stronger effect = lower value
[6] = reversal of MRP1-mediated doxorubicin resistance, pilot screen, H69AR cells, doxorubicin co-treatment (AID 601;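 active means viability loss from added drug above about 55%, and viability with drug at most 40%, in both replicates, limit read from the data, passing the limit was not always enough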); conditions: CellTiter-Glo, 72 h, at 10 µM; for differential viability (reversal): stronger effect = higher value
[7] = 384-well plate pilot, post-Golgi transport modulator project, inhibition of yeast transport mutant growth (AID 636; in the data active means inhibition above about 31%); conditions: absorbance 615 nm, about 18 h, stronger effect = higher value
[8] = growth suppression of yeast trafficking mutant, preliminary HTS, modulators of trafficking downstream of Golgi apparatus project, 1536-format plate, OD 615 nm (AID 637); conditions: yeast transport mutant growth, absorbance 615 nm, 18 h; stronger effect = higher value
[9] = H69AR cells + 2 uM doxorubicin, measured here: viability with 2 uM doxorubicin, stronger effect = lower value
[10] = H69AR cells, compound alone cytotoxicity

Receptor tyrosine-protein kinase erbB-2 (Homo sapiens), sequence (P04626 whole entry, looked up): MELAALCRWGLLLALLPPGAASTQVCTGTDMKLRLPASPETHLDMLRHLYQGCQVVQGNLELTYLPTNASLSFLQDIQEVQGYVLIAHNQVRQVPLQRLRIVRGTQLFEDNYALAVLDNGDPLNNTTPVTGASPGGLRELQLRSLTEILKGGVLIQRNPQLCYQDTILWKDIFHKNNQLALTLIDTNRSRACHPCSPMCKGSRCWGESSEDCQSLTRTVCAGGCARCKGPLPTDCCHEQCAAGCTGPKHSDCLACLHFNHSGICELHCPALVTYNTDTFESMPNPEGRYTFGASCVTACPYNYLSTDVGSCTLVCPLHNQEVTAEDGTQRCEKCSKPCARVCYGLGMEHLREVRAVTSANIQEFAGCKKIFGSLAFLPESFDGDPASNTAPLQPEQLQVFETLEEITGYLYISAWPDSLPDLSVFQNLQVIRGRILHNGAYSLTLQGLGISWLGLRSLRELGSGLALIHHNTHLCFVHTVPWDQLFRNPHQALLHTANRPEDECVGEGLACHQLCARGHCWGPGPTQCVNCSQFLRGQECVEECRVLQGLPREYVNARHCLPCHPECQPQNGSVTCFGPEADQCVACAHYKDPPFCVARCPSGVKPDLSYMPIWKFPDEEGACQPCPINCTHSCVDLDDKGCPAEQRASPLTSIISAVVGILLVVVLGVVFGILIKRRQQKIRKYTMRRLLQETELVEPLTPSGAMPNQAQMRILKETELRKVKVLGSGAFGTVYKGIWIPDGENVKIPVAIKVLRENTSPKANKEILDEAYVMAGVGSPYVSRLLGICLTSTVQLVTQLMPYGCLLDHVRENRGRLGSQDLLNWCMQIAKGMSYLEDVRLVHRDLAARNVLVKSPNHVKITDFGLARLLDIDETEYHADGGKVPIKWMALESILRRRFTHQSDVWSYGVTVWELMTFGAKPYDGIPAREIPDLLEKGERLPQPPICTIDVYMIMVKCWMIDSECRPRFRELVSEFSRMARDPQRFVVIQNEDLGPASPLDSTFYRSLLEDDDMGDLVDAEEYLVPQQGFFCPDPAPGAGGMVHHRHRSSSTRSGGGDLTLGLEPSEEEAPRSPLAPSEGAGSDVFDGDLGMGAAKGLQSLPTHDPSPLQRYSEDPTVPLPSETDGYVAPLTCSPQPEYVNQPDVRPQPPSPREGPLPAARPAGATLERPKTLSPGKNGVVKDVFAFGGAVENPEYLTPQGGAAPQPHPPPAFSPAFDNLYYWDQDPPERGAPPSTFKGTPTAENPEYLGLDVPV

SMILES	viability [1] [%]	Her2 level [2]	viability [3]	viability [4]	viability [5]	differential viability (reversal) ([6]; H69AR cells + 2 uM doxorubicin)	viability [6, 9] [%]	viability [6, 10] [%]	inhibition [7]	inhibition [8]
CN(C#N)c1nc(N2CCOCC2)nc(N2CCOCC2)n1	111	120% (inactive)	111% (inactive)	81.7% (inactive)	92.8% (inactive)	3.22% (inactive)	89.5	92.8	-1.22% (inactive)	6.35% (inactive)
COc1cccc(OC)c1OCCNCCO	126	98% (inactive)	126% (inactive)	85.7% (inactive)	96% (inactive)	11.2% (inactive)	84.8	96	-1.82% (inactive)	0.33% (inactive)
CCOC(=O)CSc1nc(N)c2c3c(sc2n1)CCCC3	104	96.5% (inactive)	104% (inactive)	78.7% (inactive)	89.3% (inactive)	0.02% (inactive)	89.3	89.3	0.8% (inactive)	2.58% (inactive)
Cn1cccc1-c1cc(C(=O)O)[nH]n1	129	110% (inactive)	129% (inactive)	106% (inactive)	93.8% (inactive)	-7.12% (inactive)	101	93.8	-4.61% (inactive)	1.64% (inactive)
CCN(CC)C(=O)C1CCCN(Cc2ccc(N(C)C)cc2)C1 (stereo not given)	90.5	96.5% (inactive)	90.5% (inactive)	100% (inactive)	89.5% (inactive)	-3.46% (inactive)	93	89.5	-1.82% (inactive)	-4.75% (inactive)
Cc1cccc(C)c1OCc1nnc2c3cnn(C)c3ncn12	100	138% (inactive)	100% (inactive)	105% (inactive)	91.9% (inactive)	-2.03% (inactive)	94	91.9	-2.11% (inactive)	-4.59% (inactive)
O=C(Nc1ccc(CN2CCOCC2)cc1)c1cc2ccccc2oc1=O	99.5	88% (inactive)	99.5% (inactive)	92.2% (inactive)	82.6% (inactive)	2.02% (inactive)	80.6	82.6	-2.37% (inactive)	3.39% (inactive)
CCOC(=O)N1CCN(C(=O)c2cccn3c(=O)c4sccc4nc23)CC1	89.5	93.5% (inactive)	89.5% (inactive)	106% (inactive)	90.8% (inactive)	-12.8% (inactive)	104	90.8	3.6% (inactive)	-0.33% (inactive)
Cc1ccc(-n2c(=O)c(C#N)cc3c(=O)n4ccccc4nc32)cc1	100	84.5% (inactive)	100% (inactive)	62.1% (inactive)	97% (inactive)	7.35% (inactive)	89.6	97	-4.59% (inactive)	2.06% (inactive)
COc1cccc(NC(=O)Cc2nnc(SCC(=O)c3ccccc3)n2C)c1	92	83.5% (inactive)	92% (inactive)	85% (inactive)	68.1% (inactive)	8.65% (inactive)	59.4	68.1	-2.24% (inactive)	-3.49% (inactive)
CCOC(=O)C(NC(=O)Nc1ccccc1)(OCC)C(F)(F)F (stereo not given)	114	98% (inactive)	114% (inactive)	84.5% (inactive)	93.3% (inactive)	6.82% (inactive)	86.5	93.3	-0.26% (inactive)	12.1% (inactive)
O=C(C1CC1(c1ccccc1)c1ccccc1)N1CCOCC1 (stereo not given)	112	106% (inactive)	112% (inactive)	99.3% (inactive)	98.8% (inactive)	11.4% (inactive)	87.3	98.8	-5.6% (inactive)	1.45% (inactive)
CCS(=O)(=O)N1CCC(C(=O)NCCc2ccc(C)cc2)CC1	99	106% (inactive)	99% (inactive)	100% (inactive)	89.3% (inactive)	7.41% (inactive)	81.9	89.3	-2.6% (inactive)	-9.68% (inactive)
Cn1c(=O)c2ncn(CC(=O)NCCOc3ccc(C(C)(C)C)cc3)c2n(C)c1=O	96.5	110% (inactive)	96.5% (inactive)	100% (inactive)	76.2% (inactive)	-17.6% (inactive)	93.8	76.2	-5.45% (inactive)	-6.03% (inactive)
CCOC(=O)CSc1nc2cc(C(=O)NCc3ccco3)ccc2c(=O)n1C1CCCCC1	112	83.5% (inactive)	112% (inactive)	91.7% (inactive)	89.8% (inactive)	2.55% (inactive)	87.3	89.8	-4.53% (inactive)	0.33% (inactive)
CS(=O)(=O)N1CCN(c2ccccc2NC(=O)c2cccs2)CC1	99.5	100% (inactive)	99.5% (inactive)	108% (inactive)	91.3% (inactive)	-5% (inactive)	96.3	91.3	-1.17% (inactive)	1% (inactive)
COc1ccc(CCn2c(C)cc(C(=O)CSc3nnnn3C)c2C)cc1	99.5	144% (inactive)	99.5% (inactive)	81.7% (inactive)	101% (inactive)	-3.11% (inactive)	104	101	-0.13% (inactive)	-1.83% (inactive)
CCCNS(=O)(=O)c1ccc(OCC(=O)NCc2ccc3c(c2)OCO3)cc1	105	89.5% (inactive)	105% (inactive)	88.2% (inactive)	94.1% (inactive)	4.96% (inactive)	89.1	94.1	-6.05% (inactive)	11% (inactive)
COc1cc(S(=O)(=O)N2CCC(N3CCCCC3)CC2)ccc1-n1cnnn1	92.5	108% (inactive)	92.5% (inactive)	98.3% (inactive)	98% (inactive)	8.69% (inactive)	89.3	98	-3.78% (inactive)	-6.35% (inactive)
CCOC(=O)c1c(C)oc2ccc(O)c(CN3CCCCC3)c12	87.5	79.5% (inactive)	87.5% (inactive)	90.2% (inactive)	86.9% (inactive)	-3.83% (inactive)	90.7	86.9	-1.84% (inactive)	2.22% (inactive)
C=CCn1c(=O)c2ccccc2n2c(SCC(=O)Nc3cc(C)on3)nnc12	92.5	89% (inactive)	92.5% (inactive)	87% (inactive)	98.3% (inactive)	10.6% (inactive)	87.7	98.3	-3.65% (inactive)	1.75% (inactive)
O=C(CCNS(=O)(=O)c1ccc(Cl)cc1)NCc1ccccn1	97.5	75.5% (inactive)	97.5% (inactive)	81.4% (inactive)	89.7% (inactive)	-6.95% (inactive)	96.7	89.7	-5.26% (inactive)	-1.83% (inactive)
O=S(=O)(c1ccc2c(c1)nc1n2CCC1)N1CCOCC1	102	87% (inactive)	102% (inactive)	102% (inactive)	98.9% (inactive)	7.71% (inactive)	91.2	98.9	-0.26% (inactive)	-4.44% (inactive)
COc1ccc(CC(=O)Nc2c3c(nn2-c2cccc(Cl)c2)CS(=O)(=O)C3)cc1	84.5	89% (inactive)	84.5% (inactive)	104% (inactive)	90.2% (inactive)	1.1% (inactive)	89.1	90.2	-6.8% (inactive)	3.06% (inactive)
CCN(CC)S(=O)(=O)c1ccc(Br)c(OC)c1	106	84% (inactive)	106% (inactive)	90.4% (inactive)	96.3% (inactive)	5.01% (inactive)	91.3	96.3	-6.89% (inactive)	-2.13% (inactive)
CN(C)S(=O)(=O)c1ccc(Oc2ccc(S(=O)(=O)N(C)C)cc2)cc1	80.5	96.5% (inactive)	80.5% (inactive)	54.4% (inactive)	93.8% (inactive)	-0.755% (inactive)	94.6	93.8	-2.4% (inactive)	-7.14% (inactive)
CCOC(=O)c1[nH]c(C)c(C(=O)N2CCN(c3ccc(F)cc3)CC2)c1C	107	84% (inactive)	107% (inactive)	107% (inactive)	92.3% (inactive)	2.1% (inactive)	90.2	92.3	-2.37% (inactive)	-4.44% (inactive)
O=C(Cn1ccc2ccccc2c1=O)NCCC(=O)N1CCN(C(=O)c2ccco2)CC1	89.5	109% (inactive)	89.5% (inactive)	102% (inactive)	98.1% (inactive)	6.74% (inactive)	91.4	98.1	-1.6% (inactive)	-2.3% (inactive)
C/C=C/Cn1c(Br)nc2c1c(=O)[nH]c(=O)n2C	101	91% (inactive)	101% (inactive)	90.7% (inactive)	93.5% (inactive)	7.23% (inactive)	86.3	93.5	-6.53% (inactive)	0.16% (inactive)
